The test system of one assay is L1210. The assay is described as follows: The ratio of survival time for treated divided by survival time of control x 100 at a dose of 0.2 mg/kg in L1210 leukemia cells. It is filed as functional, Mus musculus. In short, it runs like this:
(§1)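 Mice inoculated ip on day 0 with 1 × 10^5 L1210 leukemia or B16 melanoma cells. Compounds given ip once daily on days 1-9, suspended or dissolved in 5% PVP. Survival time recorded and averaged per group. Value is mean survival of treated over control × 100.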

The next assay has as its system B16. Put plainly: The ratio of survival time for treated divided by survival time of control x 100 at a dose of 0.2 mg/kg in B16 melanoma cells. It counts as functional, Mus musculus. In short, it runs like this:
as §1

The next assay has as its system HeLa. Put plainly: In vitro antimitotic activity against HeLa cells after 6 hours exposure. It is filed as functional, Homo sapiens. In short, it runs like this:
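Asynchronous HeLa cells were exposed to compound continuously for 6 h. Mitotic index (cells in mitosis/cells counted) was scored on about 300 cells counted across three fields. The equivalent dose (ED) is the concentration giving the same mitotic index as the colchicine standard at 0.05 µg/mL.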

Drawing on ChEMBL document CHEMBL1124841, “Chalcones: a new class of antimitotic agents” (1990), this text covers T/C and ED for one compound.

The structures appear in SMILES notation.

Turning to `CC[C@]1(O)C[C@@H]2CN(CCc3c([nH]c4ccccc34)[C@@](C(=O)OC)(c3cc4c(cc3OC)N(C)[C@H]3[C@@](O)(C(=O)OC)[C@H](OC(C)=O)[C@]5(CC)C=CCN6CC[C@]43[C@@H]65)C2)C1` [VINBLASTINE], the T/C (commonly the ratio of treated to control) in the assay on L1210 was 140%; in the assay with B16, 180%. This compound yielded an ED with HeLa of 0.0015 µg/mL.
